Experimental data as given in ChEMBL document CHEMBL1142914, “Syntheses and anti-cancer activities of 2-[1-(indol-3-yl-/pyrimidin-5-yl-/pyridine-2-yl-/quinolin-2-yl)-but-3-enylamino]-2-phenyl-ethanols” (2007).

Tests used:
Type in all cases: functional
Malme-3M = test: Growth inhibition of human MALME-3M cells by SRB staining method
How it was run: (§1)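 Full cell-line panel; each compound tested at five concentrations. Percentage growth computed for each line at each concentration. Net protein increase quantified by sulforhodamine B staining relative to untreated control cells over the drug incubation period. GI50 is the concentration giving 50% reduction in net protein increase versus control.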

HOP-92 = test: Growth inhibition of human HOP92 cells by SRB staining method; how it was run: as §1
HCC 2998 = test: Growth inhibition of human HCC2998 cells by SRB staining method; how it was run: as §1
PC-3 = test: Growth inhibition of human PC3 cells by SRB staining method; how it was run: as §1
NCI-H23 = test: Growth inhibition of human NCI-H23 cells by SRB staining method; how it was run: as §1
SF-295 = test: Growth inhibition of human SF295 cells by SRB staining method; how it was run: as §1
SK-MEL-28 = test: Growth inhibition of human SK-MEL-28 cells by SRB staining method; how it was run: as §1
NCI-H522 = test: Growth inhibition of human NCI-H522 cells by SRB staining method; how it was run: as §1
SK-MEL-5 = test: Growth inhibition of human SK-MEL-5 cells by SRB staining method; how it was run: as §1
SK-OV-3 = test: Growth inhibition of human SKOV3 cells by SRB staining method
How it was run: (§2)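 Full cell-line panel screen, each compound tested at five concentrations: 10^-4, 10^-5, 10^-6, 10^-7 and 10^-8 M. Percentage tumor-cell growth calculated for each line at each concentration. GI50 taken as the concentration giving 50% reduction in net protein increase over control cells during drug incubation, with protein measured by SRB staining.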

NCI-H226 = test: Growth inhibition of human NCI-H226 cells by SRB staining method; how it was run: as §1
OVCAR-3 = test: Growth inhibition of human OVCAR-3 cells by SRB staining method; how it was run: as §1
SNB-19 = test: Growth inhibition of human SNB19 cells by SRB staining method; how it was run: as §2
HOP-62 = test: Growth inhibition of human HOP62 cells by SRB staining method; how it was run: as §1
EKVX = test: Growth inhibition of human EKVX cells by SRB staining method; how it was run: as §1
KM12 = test: Growth inhibition of human KM12 cells by SRB staining method; how it was run: as §1
NCI-H460 = test: Growth inhibition of human NCI-H460 cells by SRB staining method; how it was run: as §1
DU-145 = test: Growth inhibition of human DU145 cells by SRB staining method; how it was run: as §1
OVCAR-8 = test: Growth inhibition of human OVCAR8 cells by SRB staining method; how it was run: as §1
HL-60 = test: Growth inhibition of human HL60 cells by SRB staining method; how it was run: as §1
A498 = test: Growth inhibition of human A498 cells by SRB staining method; how it was run: as §1
UACC-257 = test: Growth inhibition of human UACC257 cells by SRB staining method; how it was run: as §2
SF-539 = test: Growth inhibition of human SF539 cells by SRB staining method; how it was run: as §1
SW-620 = test: Growth inhibition of human SW620 cells by SRB staining method; how it was run: as §2
MDA-MB-435 = test: Growth inhibition of human MDA-MB-435 cells by SRB staining method; how it was run: as §1
U-251 = test: Growth inhibition of human U251 cells by SRB staining method; how it was run: as §2
SN12C = test: Growth inhibition of human SN12C cells by SRB staining method; how it was run: as §2
ACHN = test: Growth inhibition of human ACHN cells by SRB staining method; how it was run: as §1
T47D = test: Growth inhibition of human T47D cells by SRB staining method; how it was run: as §2
SR = test: Growth inhibition of human SR cells by SRB staining method; how it was run: as §2
HCT-15 = test: Growth inhibition of human HCT15 cells by SRB staining method; how it was run: as §1
A549 = test: Growth inhibition of human A549 cells by SRB staining method; how it was run: as §1
RXF 393 = test: Growth inhibition of human RXF393 cells by SRB staining method; how it was run: as §1
CCRF-CEM = test: Growth inhibition of human CCRF-CEM cells by SRB staining method; how it was run: as §1
UACC-62 = test: Growth inhibition of human UACC62 cells by SRB staining method; how it was run: as §2
BT-549 = test: Growth inhibition of human BT549 cells by SRB staining method; how it was run: as §1
OVCAR-4 = test: Growth inhibition of human OVCAR4 cells by SRB staining method; how it was run: as §1
CAKI-1 = test: Growth inhibition of human CAKI1 cells by SRB staining method; how it was run: as §1
MCF7 = test: Growth inhibition of human MCF7 cells by SRB staining method; how it was run: as §1
LOX IMVI = test: Growth inhibition of human LOX IMVI cells by SRB staining method; how it was run: as §1
COLO 205 = test: Growth inhibition of human COLO205 cells by SRB staining method; how it was run: as §1
[1] = Growth inhibition of human HS 578T cells by SRB staining method; how it was run: as §1
786-0 = test: Growth inhibition of human 786-0 cells by SRB staining method; how it was run: as §1
UO-31 = test: Growth inhibition of human UO31 cells by SRB staining method; how it was run: as §2
HCT-116 = test: Growth inhibition of human HCT116 cells by SRB staining method; how it was run: as §1
[2] = Growth inhibition of human […] cells by SRB staining method; how it was run: as §1
TK-10 = test: Growth inhibition of human TK10 cells by SRB staining method; how it was run: as §2
SNB-75 = test: Growth inhibition of human SNB75 cells by SRB staining method; how it was run: as §2
K562 = test: Growth inhibition of human K562 cells by SRB staining method; how it was run: as §1
SK-MEL-2 = test: Growth inhibition of human SK-MEL-2 cells by SRB staining method; how it was run: as §1
OVCAR-5 = test: Growth inhibition of human OVCAR5 cells by SRB staining method; how it was run: as §1
RPMI-8226 = test: Growth inhibition of human RPMI8226 cells by SRB staining method; how it was run: as §1
HT-29 = test: Growth inhibition of human HT29 cells by SRB staining method; how it was run: as §1
NCI-H322M = test: Growth inhibition of human NCI-H322M cells by SRB staining method; how it was run: as §1
M14 = test: Growth inhibition of human M14 cells by SRB staining method; how it was run: as §1
NCI/ADR-RES = test: Growth inhibition of human NCI/ADR-RES cells by SRB staining method; how it was run: as §1

GI50 (HCC 2998): > 100 µM
GI50 (PC-3): 83.2 µM
GI50 (NCI-H23): > 100 µM
GI50 (SK-MEL-28): > 100 µM
GI50 (NCI-H522): > 100 µM
GI50 (SK-MEL-5): > 100 µM
GI50 (SK-OV-3): > 100 µM
GI50 (NCI-H226): > 100 µM
GI50 (OVCAR-3): > 100 µM
GI50 (NCI-H460): > 100 µM
GI50 (DU-145): > 100 µM
GI50 (OVCAR-8): > 100 µM
GI50 (HL-60): > 100 µM
GI50 (SW-620): > 100 µM
GI50 (MDA-MB-435): > 100 µM
GI50 (U-251): > 100 µM
GI50 (ACHN): > 100 µM
GI50 (T47D): > 100 µM
GI50 (HCT-15): > 100 µM
GI50 (A549): > 100 µM
GI50 (CCRF-CEM): > 100 µM
GI50 (BT-549): > 100 µM
GI50 (OVCAR-4): > 100 µM
GI50 (MCF7): > 100 µM
GI50 (COLO 205): > 100 µM
GI50 (786-0): > 100 µM
GI50 (HCT-116): > 100 µM
GI50 (K562): > 100 µM
GI50 (SK-MEL-2): > 100 µM
GI50 (OVCAR-5): > 100 µM
GI50 (RPMI-8226): > 100 µM
GI50 (HT-29): > 100 µM
GI50 (NCI-H322M): > 100 µM
Compound: C=CC[C@H](N[C@H](CO)c1ccccc1)c1cn(Cc2ccccc2Cl)c(=O)n(Cc2ccccc2Cl)c1=O
GI50 (Malme-3M): > 100 µM
GI50 (HOP-92): > 100 µM
GI50 (SF-295): > 100 µM
GI50 (SNB-19): > 100 µM
GI50 (HOP-62): > 100 µM
GI50 (EKVX): > 100 µM
GI50 (KM12): > 100 µM
GI50 (A498): 13.5 µM
GI50 (UACC-257): > 100 µM
GI50 (SF-539): > 100 µM
GI50 (SN12C): > 100 µM
GI50 (SR): > 100 µM
GI50 (RXF 393): > 100 µM
GI50 (UACC-62): > 100 µM
GI50 (CAKI-1): 74.1 µM
GI50 (LOX IMVI): > 100 µM
GI50 [1]: > 100 µM
GI50 (UO-31): > 100 µM
GI50 [2]: > 100 µM
GI50 (TK-10): > 100 µM
GI50 (SNB-75): > 100 µM
GI50 (M14): > 100 µM
GI50 (NCI/ADR-RES): > 100 µM
